One experiment has as its system Candida albicans. As to the kind of experiment: Antifungal activity against Candida albicans assessed as total growth inhibition by micro-broth dilution method. The experiment is classed as functional. Put shortly: (§1)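 Broth microdilution following CLSI methods for yeasts and filamentous fungi. Compounds dissolved in DMSO, serially diluted in growth medium, inoculum added, incubation at 35 °C. MIC taken as the lowest concentration giving total inhibition of fungal growth. Testing done in triplicate.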
Background: Broth dilution looks for growth in wells or tubes with falling amounts of substance.

The test system of experiment [1] is Cryptococcus gattii species complex. The experiment in a line: Antifungal activity against Cryptococcus gattii assessed as total growth inhibition by micro-broth dilution method. In kind it is functional, Cryptococcus bacillisporus. Put shortly:
as §1

For a further experiment, the system named is Aspergillus fumigatus. The experiment in a line: Antifungal activity against Aspergillus fumigatus assessed as total growth inhibition by micro-broth dilution method. The experiment is classed as functional. The gist of the method: as §1
A further experiment has as its system Exophiala dermatitidis. As to the kind of experiment: Antifungal activity against Exophiala dermatitidis assessed as total growth inhibition by micro-broth dilution method. In kind it is functional. The gist of the method:
as §1

`O/N=C1\c2ccccc2OCC1n1ccnc1` (stereo unspecified): the minimal inhibitory concentration (MIC) in the experiment on Candida albicans was more than 64 µg/mL; in experiment [1] it was more than 64 µg/mL; with Aspergillus fumigatus it was more than 64 µg/mL; in the experiment with Exophiala dermatitidis, more than 128 µg/mL.

Take `Clc1ccc(OCCO/N=C2\c3ccccc3OCC2n2ccnc2)cc1.O=[N+]([O-])O` (racemic): the MIC in the experiment with Candida albicans is more than 64 µg/mL; in experiment [1], 4 µg/mL; with Aspergillus fumigatus, 64 µg/mL; with Exophiala dermatitidis, 64 µg/mL.

Turning to `O=[N+]([O-])O.c1ccc(OCCO/N=C2\c3ccccc3OCC2n2ccnc2)cc1` (racemic), the minimum inhibitory concentration (MIC) is more than 64 µg/mL with Candida albicans, 2 µg/mL in experiment [1], 32 µg/mL in the experiment with Aspergillus fumigatus and 128 µg/mL in the experiment on Exophiala dermatitidis.

`Fc1cccc(OCCO/N=C2\c3ccccc3OCC2n2ccnc2)c1.O=[N+]([O-])O` (racemic): the minimum inhibitory concentration (MIC) with Candida albicans is more than 64 µg/mL; in experiment [1] it was 2 µg/mL; with Aspergillus fumigatus, 64 µg/mL; in the experiment on Exophiala dermatitidis, 64 µg/mL.

On to `Clc1ccc(OCCO/N=C2\c3ccccc3OCC2n2ccnc2)c(Cl)c1.O=[N+]([O-])O` (racemic), for which the minimal inhibitory concentration (MIC) is more than 64 µg/mL with Candida albicans, 2 µg/mL in experiment [1], 64 µg/mL in the experiment with Aspergillus fumigatus and 128 µg/mL with Exophiala dermatitidis.

For `Fc1ccc(OCCO/N=C2\c3ccccc3OCC2n2ccnc2)cc1.O=[N+]([O-])O` (racemic), the minimum inhibitory concentration (MIC) in the experiment with Candida albicans is more than 64 µg/mL; in experiment [1], 4 µg/mL; in the experiment on Aspergillus fumigatus, 64 µg/mL; in the experiment on Exophiala dermatitidis, 128 µg/mL.

`Clc1cccc(OCCO/N=C2\c3ccccc3OCC2n2ccnc2)c1.O=[N+]([O-])O` (racemic): the MIC in the experiment on Candida albicans was more than 64 µg/mL; in experiment [1] it was 0.5 µg/mL; with Aspergillus fumigatus it was 32 µg/mL; in the experiment on Exophiala dermatitidis it was 64 µg/mL.

`CCC(C)n1ncn(-c2ccc(N3CCN(c4ccc(OCC5COC(Cn6cncn6)(c6ccc(Cl)cc6Cl)O5)cc4)CC3)cc2)c1=O` (stereo unspecified) [ITRACONAZOLE]: the minimal inhibitory concentration (MIC) is 0.25 µg/mL in the experiment on Candida albicans, 0.5 µg/mL in experiment [1], 4 µg/mL in the experiment on Aspergillus fumigatus and 0.5 µg/mL in the experiment on Exophiala dermatitidis.

As to `OC(Cn1cncn1)(Cn1cncn1)c1ccc(F)cc1F` [FLUCONAZOLE], the MIC in the experiment on Candida albicans is 2 µg/mL; in experiment [1], more than 64 µg/mL; in the experiment with Aspergillus fumigatus it was more than 64 µg/mL; with Exophiala dermatitidis, more than 64 µg/mL.

A word on the MIC: it is the least concentration at which growth counts as inhibited.

Source of the values: ChEMBL document CHEMBL3232911, “Imidazolylchromanones containing non-benzylic oxime ethers: synthesis and molecular modeling study of new azole antifungals selective against Cryptococcus gattii” (2014).
